Experimental data: ChEMBL document CHEMBL4266056, “Discovery and Pharmacology of a Novel Somatostatin Subtype 5 (SSTR5) Antagonist: Synergy with DPP-4 Inhibition” (ACS Med Chem Lett, 2018)
Calls of active or inactive are those of the source. No cut-off for these calls is given here.

What was measured:
[1] = Drug uptake in C57BL/6N mouse whole blood at 0.1 mg/kg, po measured at 3 hrs; format: ADME, organism-based; details: read-out: Drug uptake
Procedure, shortened: (§1)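 Whole-blood compound exposure was measured 3 h after oral dosing (0.03-3 mg/kg) in HFD mice run through the OGTT dose titration. Unbound levels were derived using the plasma free fraction.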

[2] = Clearance in rhesus monkey at […], iv or 1 mg/kg, po; format: ADME, organism-based, Macaca mulatta; details: in vivo
Pancreatic islet [3] = assay: Induction of SST-14 secretion in human pancreatic islets in presence of glucose by ELISA; format: functional, cell-based
Procedure, shortened: (§2)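 In the same human islet incubations, SST-14 and glucagon secretion were monitored alongside insulin.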

Mus musculus [4] = assay: Antidiabetic activity in HFD fed C57BL/6N mouse assessed as increase in plasma insulin levels at 10 mg/kg, po pretreated for 60 mins measured 5 mins post glucose challenge by OGTT; format: functional, organism-based
Procedure, shortened: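 The SSTR5 antagonist was given orally at 10 mg/kg, alone or combined with des-fluoro sitagliptin at 10 mg/kg, ahead of an oral glucose challenge. Blood was sampled 5 min after glucose for circulating total GLP-1, active GLP-1[7-36] amide and plasma insulin.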

[5] = Drug uptake in C57BL/6N mouse whole blood at 0.03 mg/kg, po measured at 3 hrs; format: ADME, organism-based; details: read-out: Drug uptake; procedure, shortened: as §1
[6] = Half life in dog at […], iv or 1 mg/kg, po; format: ADME, organism-based, Canis lupus familiaris; details: in vivo
[7] = Drug uptake in C57BL/6N mouse whole blood at 0.3 mg/kg, po measured at 3 hrs; format: ADME, organism-based; details: read-out: Drug uptake; procedure, shortened: as §1
[8] = Volume of distribution in dog at […], iv or 1 mg/kg, po; format: ADME, organism-based, Canis lupus familiaris; details: in vivo
[9] = biological target: Somatostatin receptor type 1 (Homo sapiens, UniProt P30872); assay: Antagonist activity at human SSTR1 expressed in CHO-K1 cell membranes; format: functional, cell-based
Procedure, shortened: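 Counter-screen by filtration membrane binding: competitive displacement of radiolabeled SST-28 from cell membranes expressing human SSTR1, SSTR2, SSTR3 or SSTR4. The IC50 is the mean of at least duplicate experiments within a maximal threefold range.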

[10] = Drug uptake in C57BL/6N mouse whole blood at 1 mg/kg, po measured at 3 hrs; format: ADME, organism-based; details: read-out: Drug uptake; procedure, shortened: as §1
Mus musculus [11] = assay: Induction of hypoglycemia in C57BL/6N mouse assessed as decrease in basal blood glucose levels at 3 to 30 mg/kg, po measured over 5 hrs; format: organism-based; details: in vivo
Mus musculus [12] = assay: Antidiabetic activity in HFD fed C57BL/6N mouse assessed as decrease in blood glucose AUC at 3 mg/kg administered as single oral dose pretreated for 60 mins followed by glucose challenge measured after 120 mins by OGTT; format: functional; design: scale not given: the % may be the effect or the level left
Procedure, shortened: (§3)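 Oral dose titration (0.03-3 mg/kg) in HFD-fed mice, n=8. Dosing was followed by an oral glucose tolerance test. Net blood glucose AUC was expressed as % reduction versus vehicle, with P values versus vehicle.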

[13] = Half life in rhesus monkey at […], iv or 1 mg/kg, po; format: ADME, organism-based, Macaca mulatta; details: in vivo
Mus musculus [14] = assay: Antidiabetic activity in HFD fed C57BL/6N mouse assessed as decrease in blood glucose AUC at 0.3 mg/kg administered as single oral dose pretreated for 60 mins followed by glucose challenge measured after 120 mins by OGTT; format: functional; design: scale not given: the % may be the effect or the level left; procedure, shortened: as §3
Mus musculus [15] = assay: Antidiabetic activity in HFD fed C57BL/6N mouse assessed as increase in plasma insulin levels at 10 mg/kg, po cotreated with DPP4 inhibitor des-fluoro sitagliptin pretreated with compound for 60 mins followed by glucose challenge measured after 120 mins by OGTT; format: functional, organism-based
[16] = Drug uptake in C57BL/6N mouse whole blood at 3 mg/kg, po measured at 3 hrs; format: ADME, organism-based; details: read-out: Drug uptake; procedure, shortened: as §1
Mus musculus [17] = assay: Antidiabetic activity in HFD fed SSTR5 knock-out C57BL/6N mouse assessed as decrease in blood glucose AUC at 0.03 to 3 mg/kg administered as single oral dose pretreated for 60 mins followed by glucose challenge measured after 120 mins by OGTT; format: functional, organism-based
Pancreatic islet [18] = assay: Induction of glucagon secretion in human pancreatic islets in presence of glucose by ELISA; format: functional, cell-based; procedure, shortened: as §2
[19] = biological target: Voltage-dependent L-type calcium channel subunit alpha-1C (Homo sapiens, UniProt Q13936); assay: Inhibition of Cav1.2 (unknown origin)
[20] = biological target: T1, Nuclear receptor subfamily 1 group I member 2 (Homo sapiens, UniProt O75469); assay: Activation of human PXR; format: ADME
T1 sequence (O75469 whole entry): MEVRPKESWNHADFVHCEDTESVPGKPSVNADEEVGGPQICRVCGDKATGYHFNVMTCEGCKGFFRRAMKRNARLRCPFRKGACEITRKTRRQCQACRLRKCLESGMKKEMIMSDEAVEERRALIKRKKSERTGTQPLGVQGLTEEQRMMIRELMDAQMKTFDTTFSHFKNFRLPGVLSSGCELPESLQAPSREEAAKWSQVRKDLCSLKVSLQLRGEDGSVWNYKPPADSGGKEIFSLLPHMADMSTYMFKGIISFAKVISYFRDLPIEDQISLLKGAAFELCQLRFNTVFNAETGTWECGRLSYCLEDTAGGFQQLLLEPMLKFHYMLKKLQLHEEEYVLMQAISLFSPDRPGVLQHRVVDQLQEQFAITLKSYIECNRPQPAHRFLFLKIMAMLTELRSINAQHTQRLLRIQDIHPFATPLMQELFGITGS

Mus musculus [21] = assay: Antidiabetic activity in HFD fed C57BL/6N mouse assessed as increase in circulating active GLP-1 levels at 10 mg/kg, po cotreated with DPP4 inhibitor des-fluoro sitagliptin pretreated with compound for 60 mins followed by glucose challenge measured after 120 mins by OGTT; format: functional, organism-based
[22] = Clearance in dog at […], iv or 1 mg/kg, po; format: ADME, organism-based, Canis lupus familiaris; details: in vivo
Cytochrome P450 2D6 = Cytochrome P450 2D6 (Homo sapiens, UniProt P10635); assay: Inhibition of human CYP2D6; format: ADME
Sequence of Cytochrome P450 2D6 (P10635 whole entry): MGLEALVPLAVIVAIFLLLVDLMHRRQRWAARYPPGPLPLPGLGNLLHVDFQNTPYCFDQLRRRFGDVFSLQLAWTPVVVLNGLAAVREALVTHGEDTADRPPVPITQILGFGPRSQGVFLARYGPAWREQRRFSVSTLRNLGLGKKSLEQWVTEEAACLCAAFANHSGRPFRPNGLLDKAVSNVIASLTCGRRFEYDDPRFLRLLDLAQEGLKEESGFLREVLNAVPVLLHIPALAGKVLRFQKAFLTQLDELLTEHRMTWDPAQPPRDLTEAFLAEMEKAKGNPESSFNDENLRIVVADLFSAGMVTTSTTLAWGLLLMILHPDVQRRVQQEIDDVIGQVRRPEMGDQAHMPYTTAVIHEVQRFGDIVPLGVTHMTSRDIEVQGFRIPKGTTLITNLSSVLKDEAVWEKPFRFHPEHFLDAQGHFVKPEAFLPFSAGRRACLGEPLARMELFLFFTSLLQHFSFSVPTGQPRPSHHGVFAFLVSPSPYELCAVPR

Sequence of Somatostatin receptor type 1 (P30872 whole entry): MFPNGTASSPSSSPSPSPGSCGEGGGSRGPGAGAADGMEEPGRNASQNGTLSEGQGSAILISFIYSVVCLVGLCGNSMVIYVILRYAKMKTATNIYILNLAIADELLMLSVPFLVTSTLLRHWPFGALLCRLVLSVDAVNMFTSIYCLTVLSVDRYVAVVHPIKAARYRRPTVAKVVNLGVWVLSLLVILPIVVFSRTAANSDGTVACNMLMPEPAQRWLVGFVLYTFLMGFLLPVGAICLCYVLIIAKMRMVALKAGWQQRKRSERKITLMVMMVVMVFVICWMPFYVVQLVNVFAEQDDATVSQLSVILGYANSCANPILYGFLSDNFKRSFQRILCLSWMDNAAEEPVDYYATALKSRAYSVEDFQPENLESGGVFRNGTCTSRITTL
Sequence of Voltage-dependent L-type calcium channel subunit alpha-1C (Q13936 whole entry): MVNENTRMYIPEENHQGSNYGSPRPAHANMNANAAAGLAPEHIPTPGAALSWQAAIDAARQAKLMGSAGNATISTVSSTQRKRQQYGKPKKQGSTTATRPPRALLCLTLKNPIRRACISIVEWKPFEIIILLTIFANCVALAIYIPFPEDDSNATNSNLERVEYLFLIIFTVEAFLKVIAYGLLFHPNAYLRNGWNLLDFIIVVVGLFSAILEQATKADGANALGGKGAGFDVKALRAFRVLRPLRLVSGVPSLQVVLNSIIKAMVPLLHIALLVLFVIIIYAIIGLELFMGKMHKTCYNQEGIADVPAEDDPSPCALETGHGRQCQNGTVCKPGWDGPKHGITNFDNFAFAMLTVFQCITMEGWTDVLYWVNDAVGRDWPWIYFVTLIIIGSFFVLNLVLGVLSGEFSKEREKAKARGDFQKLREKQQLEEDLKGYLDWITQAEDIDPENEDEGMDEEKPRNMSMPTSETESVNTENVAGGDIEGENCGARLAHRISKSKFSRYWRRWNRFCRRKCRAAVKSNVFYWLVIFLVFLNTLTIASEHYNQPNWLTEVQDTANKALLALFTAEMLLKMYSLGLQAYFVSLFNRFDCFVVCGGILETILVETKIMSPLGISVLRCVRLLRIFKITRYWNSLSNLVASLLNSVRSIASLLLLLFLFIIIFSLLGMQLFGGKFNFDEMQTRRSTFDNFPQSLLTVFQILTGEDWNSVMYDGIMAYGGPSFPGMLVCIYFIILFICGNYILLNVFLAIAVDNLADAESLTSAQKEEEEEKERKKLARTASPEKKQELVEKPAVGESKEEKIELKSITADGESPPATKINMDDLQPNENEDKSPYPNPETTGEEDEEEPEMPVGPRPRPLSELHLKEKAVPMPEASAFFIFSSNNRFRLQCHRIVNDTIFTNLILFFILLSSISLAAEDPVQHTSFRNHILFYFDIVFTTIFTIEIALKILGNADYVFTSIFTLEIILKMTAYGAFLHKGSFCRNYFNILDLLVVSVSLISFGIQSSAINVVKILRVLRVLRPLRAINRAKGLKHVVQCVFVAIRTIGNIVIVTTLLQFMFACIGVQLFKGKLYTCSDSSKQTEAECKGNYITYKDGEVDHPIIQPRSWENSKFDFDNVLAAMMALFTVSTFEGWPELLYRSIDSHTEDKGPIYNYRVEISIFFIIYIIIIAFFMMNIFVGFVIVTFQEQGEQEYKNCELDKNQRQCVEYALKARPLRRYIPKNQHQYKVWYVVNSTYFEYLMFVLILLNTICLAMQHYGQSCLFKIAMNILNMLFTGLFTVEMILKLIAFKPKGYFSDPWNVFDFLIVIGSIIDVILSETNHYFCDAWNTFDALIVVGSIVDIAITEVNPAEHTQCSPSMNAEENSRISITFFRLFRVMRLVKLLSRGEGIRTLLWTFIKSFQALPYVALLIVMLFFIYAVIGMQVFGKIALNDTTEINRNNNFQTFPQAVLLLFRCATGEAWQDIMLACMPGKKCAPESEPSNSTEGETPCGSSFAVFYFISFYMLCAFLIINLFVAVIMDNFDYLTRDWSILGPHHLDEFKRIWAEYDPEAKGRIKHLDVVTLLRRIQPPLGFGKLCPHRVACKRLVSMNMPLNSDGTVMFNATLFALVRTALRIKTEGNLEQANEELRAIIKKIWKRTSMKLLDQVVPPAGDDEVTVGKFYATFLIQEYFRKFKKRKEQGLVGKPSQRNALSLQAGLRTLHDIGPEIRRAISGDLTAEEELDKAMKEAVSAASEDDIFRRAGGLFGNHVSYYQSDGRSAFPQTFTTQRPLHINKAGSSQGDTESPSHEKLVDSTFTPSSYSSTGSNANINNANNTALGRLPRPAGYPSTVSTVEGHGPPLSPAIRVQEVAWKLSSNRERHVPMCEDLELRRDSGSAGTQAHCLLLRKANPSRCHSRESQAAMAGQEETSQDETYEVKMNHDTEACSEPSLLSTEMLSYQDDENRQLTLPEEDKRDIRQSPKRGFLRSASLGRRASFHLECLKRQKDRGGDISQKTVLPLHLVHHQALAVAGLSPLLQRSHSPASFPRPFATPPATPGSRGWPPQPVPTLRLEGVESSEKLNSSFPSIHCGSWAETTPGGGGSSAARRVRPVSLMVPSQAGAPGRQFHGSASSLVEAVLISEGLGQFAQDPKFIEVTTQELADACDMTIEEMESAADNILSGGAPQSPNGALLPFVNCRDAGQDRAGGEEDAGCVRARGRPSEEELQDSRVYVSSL

concentration at 3 h [1]: 11 nM | clearance [2]: 11.8 mL/min/kg | concentration at 3 h [5]: 4 nM | half-life [6]: 990 min | concentration at 3 h [7]: 34 nM | Vd [8]: 2.82 L/kg | IC50 [9]: > 10 µM | concentration at 3 h [10]: 131 nM | half-life [13]: 120 min | concentration at 3 h [16]: 351 nM | Activity [20]: Not Active | clearance [22]: 2.2 mL/min/kg | IC50 (Cytochrome P450 2D6): > 50 µM
SMILES: CCOc1cc(CN2CCC3(CC2)CC(=O)N(c2ccc(C(=O)O)cc2)C3)cc(OCC)c1-c1ccc(F)cc1.O=C(O)C(F)(F)F
Activity (Pancreatic islet [3]): inactive | Activity (Mus musculus [4]): Active | Activity (Mus musculus [11]): Non-Toxic | Activity (Mus musculus [12]): 84 - 94% | Activity (Mus musculus [14]): 59% | Activity (Mus musculus [15]): Active | Activity (Mus musculus [17]): inactive | Activity (Pancreatic islet [18]): inactive | IC50 [19]: > 15 µM | Activity (Mus musculus [21]): Active
